Data from ChEMBL document CHEMBL2384923, “Design, synthesis and antimicrobial activities evaluation of Schiff base derived from secnidazole derivatives as potential FabH inhibitors” (Bioorg Med Chem, 2013).
≈ marks a conversion by molar mass, not a printed value.

Key:
[1] = Inhibition of Escherichia coli N-terminal His-tagged full length FabH expressed in Escherichia coli BL21 (DE3) using [3H]acetyl-CoA as substrate assessed as incorporation of [3H] signal into product after 25 mins by liquid scintillation counting analysis
Summary of the method: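 His-tagged FabH was purified on Ni-NTA. Holo-ACP was made from apo-ACP with ACPS and CoA. The 20 µL reaction held pH 7.0 sodium phosphate (20 mM), 0.5 mM DTT, 0.25 mM MgCl₂, 2.5 µM holo-ACP and 1 nM FabH, preincubated 1 min. The reaction started with a 2 µL mix of 25 µM acetyl-CoA and 0.75 µCi [³H]acetyl-CoA and ran 25 min. It was stopped with ice-cold TCA, and the washed pellet was counted. Inhibitors were added from DMSO stock, ≤2% DMSO final, and IC50 was determined.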

[2] = tested on: Staphylococcus aureus; experiment: Antimicrobial activity against Staphylococcus aureus ATCC 6538 after 24 hrs by two fold serial dilution method; format: functional; settings: ATCC 6538, 24 h
Summary of the method: (§1)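 Tested per NCCLS by two-fold serial dilution in nutrient broth. The inoculum came from 24 h cultures on nutrient agar at 37 ± 1 °C and was adjusted with sterile saline to 1 ×10^4-105 CFU. […] Tubes were incubated at 37 ± 1 °C, and MIC was read visually after 24 h. Kanamycin and DDCP served as standards.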

[3] = tested on: Bacillus subtilis; experiment: Antimicrobial activity against Bacillus subtilis ATCC 530 after 24 hrs by two fold serial dilution method; format: functional; settings: ATCC 530, 24 h; summary of the method: as §1
[4] = tested on: Pseudomonas aeruginosa; experiment: Antimicrobial activity against Pseudomonas aeruginosa ATCC 27853 after 24 hrs by two fold serial dilution method; format: functional; settings: ATCC 27853, 24 h; summary of the method: as §1
[5] = tested on: Escherichia coli; experiment: Antimicrobial activity against Escherichia coli ATCC 25922 after 24 hrs by two fold serial dilution method; format: functional; settings: ATCC 25922, 24 h; summary of the method: as §1

Row | SMILES | IC50 [1] | MIC [2] | MIC [3] | MIC [4] | MIC [5]
1 | COc1ccc(/C=N/NC(=O)Cn2c([N+](=O)[O-])cnc2C)cc1 | 4.5 µM | 12.5 µg/mL (≈ 39.4 µM) | 6.25 µg/mL (≈ 19.7 µM) | 6.25 µg/mL (≈ 19.7 µM) | 6.25 µg/mL (≈ 19.7 µM)
2 | Cc1ncc([N+](=O)[O-])n1CC(=O)N/N=C/c1ccc([N+](=O)[O-])cc1 |  | 25 µg/mL (≈ 75.2 µM) | 50 µg/mL (≈ 150 µM) | 25 µg/mL (≈ 75.2 µM) | 25 µg/mL (≈ 75.2 µM)
3 | Cc1ncc([N+](=O)[O-])n1CC(=O)N/N=C/c1ccc(O)cc1 |  | > 100 µg/mL | > 100 µg/mL | > 100 µg/mL | 50 µg/mL (≈ 165 µM)
4 | Cc1ccc(/C=N/NC(=O)Cn2c([N+](=O)[O-])cnc2C)cc1 | 6.2 µM | 12.5 µg/mL (≈ 41.5 µM) | 25 µg/mL (≈ 83 µM) | 6.25 µg/mL (≈ 20.7 µM) | 6.25 µg/mL (≈ 20.7 µM)
5 | Cc1ncc([N+](=O)[O-])n1CC(=O)N/N=C/c1ccc(N(C)C)cc1 | 15.9 µM | 25 µg/mL (≈ 75.7 µM) | 12.5 µg/mL (≈ 37.8 µM) | 12.5 µg/mL (≈ 37.8 µM) | 12.5 µg/mL (≈ 37.8 µM)
6 | Cc1ncc([N+](=O)[O-])n1CC(=O)N/N=C/c1cccc(F)c1 |  | 25 µg/mL (≈ 81.9 µM) | 25 µg/mL (≈ 81.9 µM) | 50 µg/mL (≈ 164 µM) | 50 µg/mL (≈ 164 µM)
7 | Cc1ncc([N+](=O)[O-])n1CC(=O)N/N=C/c1cccc(Br)c1 |  | > 100 µg/mL | > 100 µg/mL | 50 µg/mL (≈ 137 µM) | 25 µg/mL (≈ 68.3 µM)
8 | Cc1ncc([N+](=O)[O-])n1CC(=O)N/N=C/c1cccc(Cl)c1 |  | 50 µg/mL (≈ 155 µM) | 50 µg/mL (≈ 155 µM) | 50 µg/mL (≈ 155 µM) | 25 µg/mL (≈ 77.7 µM)
9 | Cc1ncc([N+](=O)[O-])n1CC(=O)N/N=C/c1cccc([N+](=O)[O-])c1 |  | 50 µg/mL (≈ 150 µM) | > 100 µg/mL | 50 µg/mL (≈ 150 µM) | 25 µg/mL (≈ 75.2 µM)
10 | COc1cccc(/C=N/NC(=O)Cn2c([N+](=O)[O-])cnc2C)c1 |  | 25 µg/mL (≈ 78.8 µM) | 50 µg/mL (≈ 158 µM) | 50 µg/mL (≈ 158 µM) | 25 µg/mL (≈ 78.8 µM)
11 | Cc1ncc([N+](=O)[O-])n1CC(=O)N/N=C/c1ccccc1Cl |  | 50 µg/mL (≈ 155 µM) | 50 µg/mL (≈ 155 µM) | > 100 µg/mL | > 100 µg/mL
12 | Cc1ncc([N+](=O)[O-])n1CC(=O)N/N=C/c1ccccc1F | 47.5 µM | > 100 µg/mL | > 100 µg/mL | > 100 µg/mL | > 100 µg/mL
13 | Cc1ncc([N+](=O)[O-])n1CC(=O)N/N=C/c1ccccc1[N+](=O)[O-] | 19.8 µM | 12.5 µg/mL (≈ 37.6 µM) | 12.5 µg/mL (≈ 37.6 µM) | 25 µg/mL (≈ 75.2 µM) | 25 µg/mL (≈ 75.2 µM)
14 | COc1ccccc1/C=N/NC(=O)Cn1c([N+](=O)[O-])cnc1C | 42.4 µM | > 100 µg/mL | > 100 µg/mL | 50 µg/mL (≈ 158 µM) | 50 µg/mL (≈ 158 µM)
15 | Cc1ncc([N+](=O)[O-])n1CC(=O)N/N=C/c1ccc(F)cc1F |  | 25 µg/mL (≈ 77.3 µM) | 50 µg/mL (≈ 155 µM) | 50 µg/mL (≈ 155 µM) | 50 µg/mL (≈ 155 µM)
16 | COc1ccc(/C=N/NC(=O)Cn2c([N+](=O)[O-])cnc2C)cc1OC | 8.8 µM | 12.5 µg/mL (≈ 36 µM) | 25 µg/mL (≈ 72 µM) | 12.5 µg/mL (≈ 36 µM) | 12.5 µg/mL (≈ 36 µM)
17 | Cc1cc(/C=N/NC(=O)Cn2c([N+](=O)[O-])cnc2C)cc(C)c1C | 2.3 µM | 3.13 µg/mL (≈ 9.5 µM) | 3.13 µg/mL (≈ 9.5 µM) | 6.25 µg/mL (≈ 19 µM) | 3.13 µg/mL (≈ 9.5 µM)
18 | Cc1ncc([N+](=O)[O-])n1CC(=O)N/N=C/c1ccc(Cl)cc1 |  | > 100 µg/mL | > 100 µg/mL | 50 µg/mL (≈ 155 µM) | 50 µg/mL (≈ 155 µM)
19 | Cc1ncc([N+](=O)[O-])n1CC(=O)N/N=C/c1ccc(Br)cc1 |  | 25 µg/mL (≈ 68.3 µM) | 25 µg/mL (≈ 68.3 µM) | 12.5 µg/mL (≈ 34.1 µM) | 25 µg/mL (≈ 68.3 µM)
20 | Cc1ncc([N+](=O)[O-])n1CC(=O)N/N=C/c1ccc(F)cc1 | 58.3 µM | > 100 µg/mL | > 100 µg/mL | > 100 µg/mL | > 100 µg/mL
21 | NC[C@H]1O[C@H](O[C@H]2[C@H](O)[C@@H](O[C@H]3O[C@H](CO)[C@@H](O)[C@H](N)[C@H]3O)[C@H](N)C[C@@H]2N)[C@H](O)[C@@H](O)[C@@H]1O [KANAMYCIN] |  | 1.56 µg/mL (≈ 3.22 µM) | 1.56 µg/mL (≈ 3.22 µM) | 3.13 µg/mL (≈ 6.46 µM) | 3.13 µg/mL (≈ 6.46 µM)
